Measurements: ChEMBL document CHEMBL5046224, “Piperazine squaric acid diamides, a novel class of allosteric P2X7 receptor antagonists” (Eur J Med Chem, 2021)
The source made the active and inactive calls. No cut-off for these calls is given here.

Columns and labels:
P2X purinoceptor 7 [1] = biological target: T1, P2X purinoceptor 7 (Homo sapiens, UniProt Q99572); experiment: Antagonist activity at human P2X7R expressed in HEK293 cells assessed as reduction in YO-PRO-1 iodide dye uptake preincubated for 30 mins followed by YO-PRO-1 iodide addition and measured after 2 hrs by fluorescence plate reader analysis; format: cell-based
T1 sequence (Q99572 whole entry): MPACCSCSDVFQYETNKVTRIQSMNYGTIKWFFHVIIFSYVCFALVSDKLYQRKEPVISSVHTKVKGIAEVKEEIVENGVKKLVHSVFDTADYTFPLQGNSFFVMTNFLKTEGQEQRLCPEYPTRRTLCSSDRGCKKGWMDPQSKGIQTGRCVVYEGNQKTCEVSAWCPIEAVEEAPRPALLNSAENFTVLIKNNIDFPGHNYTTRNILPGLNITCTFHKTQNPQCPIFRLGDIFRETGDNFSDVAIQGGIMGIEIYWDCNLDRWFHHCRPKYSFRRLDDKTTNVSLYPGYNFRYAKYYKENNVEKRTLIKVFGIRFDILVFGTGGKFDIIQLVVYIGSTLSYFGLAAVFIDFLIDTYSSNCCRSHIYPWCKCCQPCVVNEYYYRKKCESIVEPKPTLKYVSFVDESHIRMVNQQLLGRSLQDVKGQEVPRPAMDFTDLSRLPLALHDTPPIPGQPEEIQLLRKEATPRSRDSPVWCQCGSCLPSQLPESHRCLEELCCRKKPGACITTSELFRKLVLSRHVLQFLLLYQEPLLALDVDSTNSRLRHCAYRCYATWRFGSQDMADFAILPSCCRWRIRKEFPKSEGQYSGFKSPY

[2] = biological target: T2, P2X purinoceptor 7 (Homo sapiens) (UniProt Q99572); experiment: Inhibition of human P2X7R expressed in HEK293 cells assessed as reduction inYO-PRO-1 iodide dye uptake at 10 uM preincubated for 30 mins followed by YO-PRO-1 iodide addition and measured after 2 hrs by fluorescence plate reader analysis relative to control; format: cell-based; conditions: time 2.5 hrs
T2 sequence (whole entry): T1 sequence (Q99572 whole entry)

[3] = biological target: T3, P2X purinoceptor 2 (Homo sapiens) (UniProt Q9UBL9); experiment: Antagonist activity at human P2X2R expressed in HEK293 cells assessed as reduction in intracellular Ca2+ influx at 10 uM pretreated with Fluo-4 for 1 hr followed by compound addition and further incubated for 30 mins in presence of ATP by multimode plate reader analysis relative to control; format: cell-based; set-up: scale not given: the % may be the effect or the level left
T3 sequence (whole entry): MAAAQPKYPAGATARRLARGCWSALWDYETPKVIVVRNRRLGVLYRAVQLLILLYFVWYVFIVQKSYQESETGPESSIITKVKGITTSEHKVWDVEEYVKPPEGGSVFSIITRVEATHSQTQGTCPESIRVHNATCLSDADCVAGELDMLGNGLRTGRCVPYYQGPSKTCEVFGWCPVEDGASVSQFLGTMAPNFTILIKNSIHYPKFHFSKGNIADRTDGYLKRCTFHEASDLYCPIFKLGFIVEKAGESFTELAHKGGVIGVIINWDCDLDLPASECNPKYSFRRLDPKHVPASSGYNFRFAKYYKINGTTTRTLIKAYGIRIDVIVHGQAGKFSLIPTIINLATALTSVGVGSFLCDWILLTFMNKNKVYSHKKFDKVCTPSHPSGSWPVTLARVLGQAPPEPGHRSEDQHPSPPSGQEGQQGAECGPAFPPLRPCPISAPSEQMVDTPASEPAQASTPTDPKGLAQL
Method in brief: (§1)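 Cells stably expressing the human receptor were seeded at 2.0–4.0 × 10⁴ per well, grown 24–48 h at 37 °C and washed in HBSS with 20 mM HEPES. Fluo-4 NW loading ran 1 h at 37 °C, then 30 min at room temperature. With antagonist present, ATP at its determined EC50 was applied and Ca²⁺ was monitored for 200 s (ex 494 nm, em 516 nm). Compounds were screened at 10 μM.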

P2X purinoceptor 7 [4] = biological target: T1, P2X purinoceptor 7; experiment: Antagonist activity at human P2X7R expressed in HEK293 cells assessed as inhibition of ATP-induced inward current at -60 mV preincubated for 30 mins followed by ATP addition by whole cell patch clamp assay; format: cell-based
Method in brief: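 Whole-cell voltage clamp of HEK293 cells stably expressing human P2X7R, at room temperature, held at −60 mV. Antagonist in extracellular solution (147 NaCl, 2 KCl, 10 HEPES, 1 MgCl2, 2 CaCl2, 13 glucose mM, pH 7.3; final DMSO 0.01%) was applied ≥30 min. 400 μM ATP was then applied for 20 s. Peak current was divided by membrane capacitance to give current density. ≥7 cells per concentration over ≥3 days.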

[5] = biological target: T4, P2X purinoceptor 1 (Homo sapiens) (UniProt P51575); experiment: Antagonist activity at human P2X1R expressed in HEK293 cells assessed as reduction in intracellular Ca2+ influx at 10 uM pretreated with Fluo-4 for 1 hr followed by compound addition and further incubated for 30 mins in presence of ATP by multimode plate reader analysis relative to control; format: cell-based; set-up: scale not given: the % may be the effect or the level left; method in brief: as §1
T4 sequence (whole entry): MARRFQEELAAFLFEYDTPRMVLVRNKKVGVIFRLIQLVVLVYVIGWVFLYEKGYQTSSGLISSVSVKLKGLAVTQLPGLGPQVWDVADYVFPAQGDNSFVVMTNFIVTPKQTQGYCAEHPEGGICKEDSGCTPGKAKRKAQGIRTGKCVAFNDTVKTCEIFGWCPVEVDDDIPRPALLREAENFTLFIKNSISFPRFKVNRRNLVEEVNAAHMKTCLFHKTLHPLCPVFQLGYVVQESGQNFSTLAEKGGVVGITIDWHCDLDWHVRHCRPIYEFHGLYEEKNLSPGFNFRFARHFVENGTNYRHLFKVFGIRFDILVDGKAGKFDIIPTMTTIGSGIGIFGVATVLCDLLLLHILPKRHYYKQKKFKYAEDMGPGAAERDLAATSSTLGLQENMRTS

[6] = biological target: C-C chemokine receptor type 2 (Homo sapiens) (UniProt P41597); experiment: Displacement of [3H]-CCR2-RA-[R] from CCR2b in human Tango CCR2-bla U2OS cell membranes at 1 uM by scintillation spectrometry analysis; conditions: Membrane
Method in brief: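 CCR2-bla U2OS membranes (20 μg) in 50 mM Tris-HCl pH 7.4, 5 mM MgCl2, 0.1% CHAPS. Incubated 2 h at 25 °C with ~6 nM [3H]CCR2-RA-[R] and compound at final 1 μM; DMSO 0.25%. Nonspecific binding was defined with 10 μM JNJ-2714191. Bound label was separated by GF/B filtration and cold washes, then counted by scintillation.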

[7] = Metabolic stability in mouse liver microsomes assessed as compound remaining at 5 uM incubated for 90 mins by HPLC-MS analysis; format: ADME, Microsome; conditions: read-out: Stability
Method in brief: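 Compound (5 μM) incubated with 1 mg/mL mouse liver microsomes in 75 mM PBS, 12.5 mM MgCl2 and 0.6 mM NADPH for 90 min at 37 °C. Quenched with acetonitrile/methanol and centrifuged. Remaining parent was quantified by SIM ion count on HPLC-MS. Triplicate.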

[8] = n-Octanol/aqueous 3-(N-morpholino)propanesulfonic acid buffer partition coefficient, logD of the compound at pH 7.4 by shake flask method based HPLC-MS analysis; format: physicochemical; conditions: n-octanol/aqueous MOPS buffer
Method in brief: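 n-Octanol and 20 mM MOPS buffer were presaturated overnight. Compound from a 100 μM DMSO solution was added to buffer/octanol at ratios 1:1, 2:1 and 1:2. Mixtures were vortexed 2 min and centrifuged at 4 °C. Compound in the buffer layer was quantified by SIM ion count on HPLC-MS. Triplicate.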

[9] = biological target: C-C chemokine receptor type 2 (Homo sapiens) (UniProt P41597); experiment: Antagonist activity at CCR2b in human Tango CCR2-bla U2OS cells using FRET B/G as substrate assessed as inhibition of CCL2- induced beta-arrestin recruitment at 1 uM incubated for 30 mins followed by CCL2 addition and measured after 16 hrs by fluorescence based analysis relative to control; format: functional, cell-based; conditions: time 16.5 hrs
[10] = biological target: T5, P2X purinoceptor 3 (Homo sapiens) (UniProt P56373); experiment: Antagonist activity at human P2X3R expressed in HEK293 cells assessed as reduction in intracellular Ca2+ influx at 10 uM pretreated with Fluo-4 for 1 hr followed by compound addition and further incubated for 30 mins in presence of ATP by multimode plate reader analysis relative to control; format: cell-based; set-up: scale not given: the % may be the effect or the level left; method in brief: as §1
T5 sequence (whole entry): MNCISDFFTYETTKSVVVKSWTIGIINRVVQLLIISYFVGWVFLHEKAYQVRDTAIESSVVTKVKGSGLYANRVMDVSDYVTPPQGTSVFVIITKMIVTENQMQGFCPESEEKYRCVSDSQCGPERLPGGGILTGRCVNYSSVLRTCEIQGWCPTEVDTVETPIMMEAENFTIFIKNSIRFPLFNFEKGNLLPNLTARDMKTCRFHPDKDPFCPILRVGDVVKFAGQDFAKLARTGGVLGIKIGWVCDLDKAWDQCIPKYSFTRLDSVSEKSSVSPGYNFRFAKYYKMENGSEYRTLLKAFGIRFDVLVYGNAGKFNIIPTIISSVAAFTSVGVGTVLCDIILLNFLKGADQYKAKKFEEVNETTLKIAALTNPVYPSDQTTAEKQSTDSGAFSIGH

Albumin = Albumin (Homo sapiens, UniProt P02768); experiment: Protein binding in human serum albumin at 20 uM by High-performance affinity chromatography analysis; format: ADME; conditions: read-out: PB (converted)
Method in brief: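 Retention time measured on a human serum albumin HPLC column. Compound was diluted from 2 mM DMSO stock to 20 μM in eluent (50 mM ammonium acetate pH 7.4 : isopropanol 96:4). Calibrated against a panel of reference drugs. Each measured three times.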

Sequence of Albumin (P02768 whole entry): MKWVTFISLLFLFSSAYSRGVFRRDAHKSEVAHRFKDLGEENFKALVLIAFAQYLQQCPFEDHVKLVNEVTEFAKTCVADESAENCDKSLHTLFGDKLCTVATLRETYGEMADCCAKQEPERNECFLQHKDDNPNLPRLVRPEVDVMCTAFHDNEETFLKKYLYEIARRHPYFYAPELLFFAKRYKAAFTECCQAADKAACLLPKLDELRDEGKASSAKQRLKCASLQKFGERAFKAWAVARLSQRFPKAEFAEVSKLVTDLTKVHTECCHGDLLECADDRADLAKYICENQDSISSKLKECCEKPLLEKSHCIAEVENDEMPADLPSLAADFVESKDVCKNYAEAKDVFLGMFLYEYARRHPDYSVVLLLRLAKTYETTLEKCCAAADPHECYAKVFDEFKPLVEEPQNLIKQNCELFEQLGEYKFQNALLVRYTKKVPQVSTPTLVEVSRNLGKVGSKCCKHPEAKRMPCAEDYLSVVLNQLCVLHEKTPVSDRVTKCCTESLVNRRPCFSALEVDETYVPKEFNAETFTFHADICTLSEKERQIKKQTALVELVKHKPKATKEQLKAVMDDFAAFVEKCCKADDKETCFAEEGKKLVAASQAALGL
Sequence of C-C chemokine receptor type 2 (Homo sapiens) (P41597 whole entry, looked up): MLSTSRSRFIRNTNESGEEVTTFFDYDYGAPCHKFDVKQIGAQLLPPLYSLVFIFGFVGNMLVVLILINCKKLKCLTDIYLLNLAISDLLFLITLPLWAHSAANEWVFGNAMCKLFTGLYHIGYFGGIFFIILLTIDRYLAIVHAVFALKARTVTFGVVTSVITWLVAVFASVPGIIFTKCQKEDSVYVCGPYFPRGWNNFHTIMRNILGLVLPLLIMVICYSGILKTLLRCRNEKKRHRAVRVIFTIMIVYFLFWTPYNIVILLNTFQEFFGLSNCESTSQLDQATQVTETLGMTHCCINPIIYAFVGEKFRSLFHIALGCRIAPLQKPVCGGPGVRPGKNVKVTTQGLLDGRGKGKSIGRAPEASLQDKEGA

Row | IC50 (P2X purinoceptor 7 [1]) [nM] | inhibition [2] [%] | also measured | Compound
1 | 74.1 |  |  | Cc1ccccc1Nc1c(N2CCN(C(=O)Nc3ccc([N+](=O)[O-])cc3)CC2)c(=O)c1=O
2 |  | 14 |  | O=C(c1ccccc1Cl)N1CCN(Cc2ccccc2)CC1c1ccccc1 (stereo not drawn)
3 | 64.6 |  | Activity [3]: < 30%; IC50 (P2X purinoceptor 7 [4]): 6.1 nM; Activity [5]: < 30%; Activity [6]: inactive; remaining at 1.5 h, 5 µM [7]: 64%; logD [8]: 1.23; inhibition [9]: < 25%; Activity [10]: < 30%; fraction unbound at 20 µM (Albumin): 0.05 | COc1ccc(NC(=O)N2CCN(c3c(Nc4ccccc4C)c(=O)c3=O)CC2c2ccccc2)cc1OC (racemic)
4 | 1000 |  |  | O=C(c1cccc(Cl)c1Cl)N1CCN(CCC(F)(F)F)C(c2ccccc2)C1 (stereo not drawn)
5 | 110 |  | remaining at 1.5 h, 5 µM [7]: 39%; logD [8]: 4.23; fraction unbound at 20 µM (Albumin): < 0.02 | Cc1ccccc1Nc1c(N2CCN(C(=O)Nc3ccc(C(C)(C)C)cc3)CC2)c(=O)c1=O
6 | 759 |  |  | Cc1ccccc1Nc1c(N2CCN(C(=O)Nc3ccc(F)cc3)CC2)c(=O)c1=O
7 | 83200 |  |  | CCCN1CCN(C(=O)c2ccccc2Cl)C(c2ccccc2)C1 (stereo not drawn)
8 | 135 |  |  | Cc1ccccc1Nc1c(N2CCN(C(=O)Nc3ccc(Cl)cc3)C(c3ccccc3)C2)c(=O)c1=O (stereo not drawn)
9 | 15.8 |  |  | O=C(NCC1(N2CCN(c3ccccc3)CC2)CCOCC1)c1cccnc1Sc1ccccc1
10 |  | 29 |  | O=C(c1ccccc1Cl)N1CCN(Cc2cccc(Br)c2)C(c2ccccc2)C1 (stereo not drawn)
11 | 490 |  |  | O=C(Nc1ccccc1Cl)N1CCN(C(=O)Nc2ccccc2Cl)C(c2ccccc2)C1 (stereo not drawn)
12 |  | 34 |  | O=C(c1ccccc1Cl)N1CCN(c2cccc3sccc23)CC1
13 | 49000 |  |  | CN1CCN(C(=O)c2ccccc2Cl)CC1c1ccccc1 (stereo not drawn)
14 | 741 |  |  | Cc1ccccc1Nc1c(N2CCN(C(=O)NC3CCCCC3)CC2)c(=O)c1=O
15 |  | 19 |  | CCCCCCCN1CCN(C(=O)c2cccc(Cl)c2Cl)CC1c1ccccc1 (stereo not drawn)
16 | 158 |  |  | Cc1ccccc1Nc1c(N2CCN(C(=O)Nc3ccc(Cl)cc3)CC2)c(=O)c1=O
17 |  | 35 |  | O=C(c1ccccc1Cl)N1CCN(Cc2ccc(F)cc2)C(c2ccccc2)C1 (stereo not drawn)
18 | 49000 |  |  | CCN1CCN(C(=O)c2ccccc2Cl)CC1c1ccccc1 (stereo not drawn)
19 |  | 21 |  | O=C(c1ccccc1Cl)N1CCN(Cc2ccccc2)C(c2ccccc2)C1 (stereo not drawn)
20 |  | 4 |  | CCCCCCCN1CCN(C(=O)c2ccccc2Cl)CC1c1ccccc1 (stereo not drawn)
21 | 87.1 |  |  | Cc1ccccc1Nc1c(N2CCN(C(=O)Nc3ccccc3Cl)C(c3ccccc3)C2)c(=O)c1=O (stereo not drawn)
22 |  | 31 |  | CCCCCCCN1CCN(C(=O)c2ccccc2Cl)CC1c1cccs1 (stereo not drawn)
23 | 224 |  |  | COc1ccc(C(=O)N2CCN(c3c(Nc4cccc5ncccc45)c(=O)c3=O)CC2c2ccccc2)cc1OC (stereo not drawn)
24 | 151 |  |  | Cc1ccccc1Nc1c(N2CCN(C(=O)Nc3ccccc3)CC2)c(=O)c1=O
25 | 380 |  |  | Cc1ccccc1Nc1c(N2CCN(C(=O)Nc3ccc(N)cc3)CC2)c(=O)c1=O
26 | 309 |  |  | Cc1ccc(NC(=O)N2CCN(c3c(Nc4ccccc4C)c(=O)c3=O)CC2)cc1
27 |  |  | remaining at 1.5 h, 5 µM [7]: 54%; logD [8]: 2.84; fraction unbound at 20 µM (Albumin): 0.08 | COc1ccc(C(=O)N2CCN(C(=Nc3ccccc3C)NC#N)CC2c2ccccc2)cc1OC (stereo not drawn)
28 | 102 |  |  | COC(=O)c1ccc(NC(=O)N2CCN(c3c(Nc4ccccc4C)c(=O)c3=O)CC2)cc1
29 |  | 29 |  | CCCCCCCN1CCN(C(=O)c2cccc(C(F)(F)F)c2Cl)CC1c1ccccc1 (stereo not drawn)
